# Calls of active or inactive are those of the source. The rule behind the calls is not given here.
# What was measured:
# SK-OV-3 = assay: Cytotoxicity against human SKOV3 cells assessed as cell viability after 48 hrs by neutral red uptake assay; type: cell-based; conditions: sk-ov-3, 48 h
# Method in brief: (§1)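 Neutral red uptake assay on human cancer lines (SK-MEL, KB, BT-549, SK-OV-3) and noncancerous mammalian cells (VERO, LLC-PK1). Highest tested concentration was 10 µg/mL.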
# Aspergillus fumigatus = assay: Antifungal activity against Aspergillus fumigatus assessed as growth inhibition; type: functional, organism-based
# BT-549 = assay: Cytotoxicity against human BT549 cells assessed as cell viability after 48 hrs by neutral red uptake assay; type: cell-based; conditions: bt-549, 48 h; method in brief: as §1
# [1] = Selectivity index, ratio of cytotoxicity against human SKOV3 cells to IC50 for Cryptococcus neoformans ATCC 90113; type: toxicity, cell-based, SK-OV-3; conditions: read-out: Selectivity Index
# Nakaseomyces glabratus = assay: Antifungal activity against Candida glabrata assessed as growth inhibition; type: functional, organism-based
# SK-MEL = assay: Cytotoxicity against human SK-MEL cells assessed as cell viability after 48 hrs by neutral red uptake assay; type: cell-based; method in brief: as §1
# [2] = Selectivity index, ratio of cytotoxicity against african green monkey Vero cells to IC50 for Cryptococcus neoformans ATCC 90113; type: toxicity, cell-based; conditions: read-out: Selectivity Index
# [3] = Selectivity index, ratio of cytotoxicity against human SK-MEL cells to IC50 for Cryptococcus neoformans ATCC 90113; type: toxicity, cell-based; conditions: read-out: Selectivity Index
# [4] = Selectivity index, ratio of cytotoxicity against human KB cells to IC50 for Cryptococcus neoformans ATCC 90113; type: toxicity, cell-based; conditions: read-out: Selectivity Index
# [5] = Selectivity index, ratio of cytotoxicity against pig LLC-PK1 cells to IC50 for Cryptococcus neoformans ATCC 90113; type: toxicity, cell-based; conditions: read-out: Selectivity Index
# Escherichia coli = assay: Antibacterial activity against Escherichia coli ATCC 35218 assessed as growth inhibition after 16-20 hrs by CLSI method; type: functional, organism-based
# Cryptococcus neoformans = assay: Antifungal activity against Cryptococcus neoformans ATCC 90113 assessed as growth inhibition after 70-74 hrs by CLSI method; type: functional, organism-based; conditions: Cryptococcus neoformans, ATCC 90113; for IC50: read-out: IC50
# LLC-PK1 = assay: Cytotoxicity against pig LLC-PK1 cells assessed as cell viability after 48 hrs by neutral red uptake assay; type: cell-based, Sus scrofa; conditions: llc-pk1, 48 h; method in brief: as §1
# Vero = assay: Cytotoxicity against african green monkey Vero cells assessed as cell viability after 48 hrs by neutral red uptake assay; type: cell-based; conditions: chlorocebus sabaeus; method in brief: as §1
# Candida albicans = assay: Antifungal activity against Candida albicans assessed as growth inhibition; type: functional, organism-based
# KB = assay: Cytotoxicity against human KB cells assessed as cell viability after 48 hrs by neutral red uptake assay; type: cell-based; method in brief: as §1
# Pichia kudriavzevii = assay: Antifungal activity against Candida krusei assessed as growth inhibition; type: functional, organism-based
# [6] = Selectivity index, ratio of cytotoxicity against human BT549 cells to IC50 for Cryptococcus neoformans ATCC 90113; type: toxicity, cell-based, BT-549; conditions: read-out: Selectivity Index
Structure (SMILES),Activity (SK-OV-3) [µg/mL],growth inhibition (GI) (Aspergillus fumigatus),Activity (BT-549) [µg/mL],selectivity ratio [1],growth inhibition (GI) (Nakaseomyces glabratus),Activity (SK-MEL) [µg/mL],selectivity ratio [2],selectivity ratio [3],selectivity ratio [4],selectivity ratio [5],growth inhibition (GI) (Escherichia coli),MFC (Cryptococcus neoformans) [mg/L],MIC (Cryptococcus neoformans) [mg/L],IC50 (Cryptococcus neoformans) [mg/L],Activity (LLC-PK1) [µg/mL],Activity (Vero) [µg/mL],growth inhibition (GI) (Candida albicans),Activity (KB) [µg/mL],growth inhibition (GI) (Pichia kudriavzevii),selectivity ratio [6]
COC(=O)[C@H](Cc1c[nH]c(-c2ccccc2)n1)NC(=O)[C@@H](N)Cc1c[nH]c2ccccc12,> 10,inactive,> 10,> 1.3,inactive,> 10,> 1.3,> 1.3,> 1.3,> 1.3,inactive,20,20,7.97,> 10,> 10,inactive,> 10,inactive,> 1.3
Cc1ccc(-c2nc(C[C@H](NC(=O)[C@@H](N)Cc3c[nH]c4ccccc34)C(=O)NCc3ccccc3)c[nH]2)cc1,> 10,inactive,> 10,> 1.3,inactive,> 10,> 1.3,> 1.3,> 1.3,> 1.3,inactive,,20,7.84,> 10,> 10,inactive,> 10,inactive,> 1.3
COC(=O)[C@H](Cc1c[nH]c(-c2ccc(-c3ccccc3)cc2)n1)NC(=O)[C@@H](N)Cc1c[nH]c2ccccc12,> 10,inactive,> 10,> 2.6,inactive,> 10,> 2.6,> 2.6,> 2.6,> 2.6,inactive,20,10,3.82,> 10,> 10,inactive,> 10,inactive,> 2.6
COC(=O)[C@H](CCCNC(=N)N)NC(=O)[C@H](Cc1c[nH]c(-c2cccc3ccccc23)n1)NC(=O)OC(C)(C)C,> 10,inactive,> 10,> 8,inactive,> 10,> 8,> 8,> 8,> 8,inactive,2.5,2.5,1.25,> 10,> 10,inactive,> 10,inactive,> 8
COC(=O)[C@H](CCCNC(=N)N)NC(=O)[C@H](Cc1c[nH]c(-c2ccc(-c3ccccc3)cc2)n1)NC(=O)OC(C)(C)C,> 10,inactive,> 10,> 2,inactive,> 10,> 2,> 2,> 2,> 2,inactive,10,10,4.91,> 10,> 10,inactive,> 10,inactive,> 2
N[C@@H](Cc1c[nH]c2ccccc12)C(=O)N[C@@H](Cc1c[nH]c(-c2ccccc2)n1)C(=O)NCc1ccccc1,> 10,inactive,> 10,> 4.9,inactive,> 10,> 4.9,> 4.9,> 4.9,> 4.9,inactive,5,5,2.04,> 10,> 10,inactive,> 10,inactive,> 4.9
COC(=O)[C@H](CCCNC(=N)N)NC(=O)[C@@H](N)Cc1c[nH]c(-c2ccc(-c3ccccc3)cc2)n1,> 10,inactive,> 10,> 1.8,inactive,> 10,> 1.8,> 1.8,> 1.8,> 1.8,inactive,10,10,5.49,> 10,> 10,inactive,> 10,inactive,> 1.8
Cc1ccc(-c2nc(C[C@H](NC(=O)OC(C)(C)C)C(=O)N[C@@H](CCCNC(=N)N)C(=O)NCc3ccccc3)c[nH]2)cc1,> 10,inactive,> 10,> 1.7,inactive,> 10,> 1.7,> 1.7,> 1.7,> 1.7,inactive,10,10,6.04,> 10,> 10,inactive,> 10,inactive,> 1.7
CC(C)(C)OC(=O)N[C@@H](Cc1c[nH]c(-c2ccccc2)n1)C(=O)N[C@@H](CCCNC(=N)N)C(=O)NCc1ccccc1,> 10,inactive,> 10,> 3.9,inactive,> 10,> 3.9,> 3.9,> 3.9,> 3.9,inactive,5,5,2.56,> 10,> 10,inactive,> 10,inactive,> 3.9
